SMILES strings stand for the structures. In brackets after ≈: the same amount, converted by molar mass.

By IC50 is commonly meant the concentration at which inhibition is half-maximal. Broadly, the clearance is the volume of plasma or blood freed of the substance per unit of time. Low readings indicate a low capacity for elimination, high ones a high capacity for elimination. As a reminder, the AUC is concentration integrated over time. Low readings indicate less exposure, high ones more exposure. As a reminder, the Tmax is the time at which the peak concentration occurs. What is called Papp is the rate of passage across a membrane or cell layer, normalised by area and donor concentration. Low values mean poor permeation, high ones ready permeation. Usually T/C stands for the result in the treated group divided by that in the control group, in per cent. As a reminder, the bioavailability is the share of a dose that reaches the circulation, judged against a reference dose that is usually intravenous. Low values mean little systemic uptake, high ones much systemic uptake. By inhibition in vivo is commonly meant the relative decrease from the control value, in per cent. A word on the Cmax: it is the maximum level reached in the sampled fluid or tissue. As usually defined, the MRT is a mean duration of stay, worked out from the concentration-time curve.

Data set [1] is described as follows: Inhibition of SPT in human HCC4006 cells assessed as reduction in ceramide content after 24 hrs in presence of C16-ceramide-d31/C14-phosphatidylcholine-d72 by LC/MS analysis. Conditions: HCC4006, 24 h.
Data set [2] is described as follows: Total clearance in non-fasted mouse at 0.1 mg/kg, iv administered as cassette dosing by LC/MS/MS analysis. Type of data set: ADME, organism-based. Particulars: in vivo. Put shortly: (§1)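 Non-fasted mice received compounds as cassettes, intravenously at 0.1 mg/kg (10 compounds per cassette) or orally at 1 mg/kg (5 compounds per cassette). Blood was collected and centrifuged to plasma. Plasma was deproteinized with acetonitrile and centrifuged before analysis. Parameters are means of n = 3.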

Data set [3] can be described thus: Clearance in mouse liver microsomes in presence of NADPH. Conditions: read-out: CLH. Type of data set: ADME, microsome. Put shortly: (§2)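 Metabolic clearance was measured in human or mouse liver microsomes with NADPH, n = 2, in μL/min/mg.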
On the technique in general: Microsomes from liver hold many membrane-bound enzymes, among them those of drug oxidation.

The nature of data set [4]: AUC in non-fasted mouse at 1 mg/kg, po administered as cassette dosing by LC/MS/MS analysis. Format: ADME, organism-based. Conditions: in vivo. In a few lines: as §1
Data set [5] deals with HCC4006. In words: Growth inhibition of human HCC4006 cells assessed as inflection point after 5 days by cell-titer-glo luminescent cell viability assay. Format: functional. Put shortly: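 HCC4006 cells were grown in RPMI with 10% FBS and penicillin/streptomycin, seeded at 250 cells/well and cultured overnight. Cells were then exposed to compound for 5 days, and the medium was replaced with CellTiter-Glo reagent for a luminescence read. The IP is the concentration at the inflection point of the dose-response curve, n = 2.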

Data set [6] in a line: Tmax in non-fasted mouse at 1 mg/kg, po administered as cassette dosing by LC/MS/MS analysis. Type of data set: ADME, organism-based. Conditions: in vivo. Put shortly:
as §1

Data set [7] is described as follows: Permeability of the compound from apical to basolateral side at pH 7.8 by PAMPA. Background: PAMPA measures passive passage across an artificial lipid membrane.
Data set [8] in a line: Antitumor activity against human PL21 cells xenografted in mouse at 30 mg/kg, po administered every other day for 2 weeks relative to control. Format: functional. In a few lines: (§3)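 PL-21 xenograft mice, n = 6 per group. Compound was suspended in 0.5% aqueous methylcellulose and given orally every other day for two weeks at 10 or 30 mg/kg. Tumor volume and body weight were followed. T/C is the median tumor weight of the treated group divided by that of the control group.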
For orientation: A xenograft is tissue or cells of one species grown in another, often human tumour cells in immunodeficient mice.

In data set [9] the test system is Mus musculus. In words: Toxicity in mouse xenografted with human PL21 cells assessed as body weight loss at 10 to 30 mg/kg, po administered every other day for 2 weeks. Type of data set: organism-based. Conditions: in vivo, 336 h. Put shortly:
as §3

A short description of data set [10]: Volume of distribution at steady state in non-fasted mouse at 0.1 mg/kg, iv administered as cassette dosing by LC/MS/MS analysis. Particulars: in vivo, read-out: Vdss. Type of data set: ADME, organism-based. Put shortly: as §1
Data set [11] in a line: Oral bioavailability in non-fasted mouse at 1 mg/kg administered as cassette dosing by LC/MS/MS analysis. Particulars: in vivo. Type of data set: ADME, organism-based. Put shortly:
as §1

The test system of data set [12] is Mus musculus. The data set is described as follows: In vivo inhibition of SPT in tumors of human HCC1806 cells xenografted in mouse assessed as reduction in 3-KDS levels at 10 mg/kg, po measured after 8 hrs post dose by LC/MS analysis relative to control. Type of data set: functional. In a few lines:
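HCC1806 breast cancer xenograft mice were dosed orally at 10 mg/kg. Tumor 3-KDS was quantified by LC/MS 8 h after dosing and compared with vehicle. Data are mean ± SD, n = 5, analysed by Dunnett's test.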

Data set [13] is described as follows: Cmax in non-fasted mouse at 1 mg/kg, po administered as cassette dosing by LC/MS/MS analysis. Type of data set: ADME, organism-based. Conditions: in vivo. Also on record: dose 1 mg/kg, route oral. In a few lines: as §1
Data set [14] in a line: MRT in non-fasted mouse at 1 mg/kg, po administered as cassette dosing by LC/MS/MS analysis. Type of data set: ADME, organism-based. Particulars: in vivo. In a few lines:
as §1

A short description of data set [15]: Thermodynamic solubility in Japanese pharmacopoeia disintegration test solution 2 at 6.8. Type of data set: physicochemical. Conditions: Japanese pharmacopoeia disintegration test solution 2, pH 6.8; read-out: Therm_solubility. Put shortly:
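Thermodynamic solubility was measured in Japanese Pharmacopoeia disintegration test solution 2 at pH 6.8.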

The nature of data set [16]: Clearance in human liver microsomes in presence of NADPH. Particulars: read-out: CLH. Format: ADME, microsome. Put shortly: as §2
Data set [17] in a line: Antitumor activity against human PL21 cells xenografted in mouse at 10 mg/kg, po administered every other day for 2 weeks relative to control. Format: functional. In a few lines: as §3
Data set [18] is described as follows: Growth inhibition of human PL21 cells after 5 days by cell-titer-glo luminescent cell viability assay. Type of data set: functional. Conditions: for IC50: Homo sapiens, PL-21, 120 h.
The target in data set [19] is T1, Serine palmitoyltransferase 2 (Homo sapiens, UniProt O15270).
T1 sequence (O15270 whole entry): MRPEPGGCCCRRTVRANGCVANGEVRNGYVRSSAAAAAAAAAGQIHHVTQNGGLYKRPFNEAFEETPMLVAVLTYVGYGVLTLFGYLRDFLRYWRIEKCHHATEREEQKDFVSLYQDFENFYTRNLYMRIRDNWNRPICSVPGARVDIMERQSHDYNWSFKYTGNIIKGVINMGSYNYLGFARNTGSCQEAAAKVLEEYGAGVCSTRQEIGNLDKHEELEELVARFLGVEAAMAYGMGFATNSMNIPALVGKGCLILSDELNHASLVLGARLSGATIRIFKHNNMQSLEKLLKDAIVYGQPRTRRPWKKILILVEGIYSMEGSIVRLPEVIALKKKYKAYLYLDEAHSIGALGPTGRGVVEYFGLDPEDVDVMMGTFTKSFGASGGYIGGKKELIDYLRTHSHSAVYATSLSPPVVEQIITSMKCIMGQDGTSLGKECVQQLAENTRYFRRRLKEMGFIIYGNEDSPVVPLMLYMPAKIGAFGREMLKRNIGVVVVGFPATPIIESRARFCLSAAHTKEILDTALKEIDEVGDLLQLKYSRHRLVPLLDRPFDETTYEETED
In words: Inhibition of human SPT2 transfected in Freestyle293 cells using L-serine and palmitoyl-CoA as substrate preincubated for 60 mins followed by substrate addition measured after 15 mins by mass spectrometric analysis. Format: cell-based.

With `COc1cc(C(=O)N2CC[C@H](NC(=O)c3ccccc3OC(F)(F)F)c3c2cnn3C(C)C)cnc1OC`, the IC50 in [1] was found to be 2.4 nM; in [18], 4.1 nM. Also, the clearance in data set [2] is 15.9 mL/min/kg. The values for the microsomal CLint in data set [3] and in [16] were 5 µL/min/mg and 6 µL/min/mg, respectively. Further, the AUC in [4] was 572 ng·h/mL. The IP in data set [5] is on record as 3.9 nM. In addition, in [6], the Tmax stood at 0.5 h. For the same molecule, in data set [7], the Papp came out at 16.7 ×10⁻⁶ cm/s. Further, the T/C in [8] came out at 38%; in data set [17] it was 52%. Besides, the Activity result in [9] is reported as “Non-Toxic”. In [10], the Vd turned out to be 1.13 L/kg. For the same molecule, in data set [11], the bioavailability came to 53%. Moreover, in [12], the inhibition in vivo at 10 mg/kg was 40%. The same molecule had a Cmax in data set [13] of 309 ng/mL. Besides, in data set [14], the MRT turned out to be 1.4 h. Besides, the solubility thermodynamic in [15] was 24 µg/mL (≈ 45 µM). Further, the Imax in data set [18] is reported as above 90%.
On to `CCCCCCC(=O)CCCCCC/C=C/C[C@@H](O)[C@H](O)[C@@](N)(CO)C(=O)O` [MYRIOCIN], for which the IC50 in data set [1] stood at 1.5 nM; in data set [18], 7.8 nM; in data set [19], 0.13 nM. Moreover, the IP in data set [5] is recorded as 2.1 nM. The molecule further showed an Imax in data set [18] above 90%.
In the case of `Cn1nc(C(F)(F)F)cc1C(=O)N[C@@H]1CCN(C(=O)c2cc(Cl)c3nccnc3c2)C[C@@H]1c1ccccc1`, the IC50 worked out at 2.3 nM in data set [1] and 11 nM in data set [18]. This molecule showed a clearance in [2] of 8.45 mL/min/kg. Also, the microsomal CLint in data set [3] was 60 µL/min/mg; in [16], below 1 µL/min/mg. Further, the AUC in [4] was 1110 ng·h/mL. In addition, the IP in data set [5] was 11 nM. For the same molecule, the Tmax in data set [6] stood at 1.2 h. This molecule came in with a Papp in data set [7] of 20.3 ×10⁻⁶ cm/s. Besides, in [10], the Vd came out at 0.75 L/kg. Moreover, the bioavailability in [11] is 56%. In [12], the inhibition in vivo at 10 mg/kg was 40%. This molecule also showed a Cmax in data set [13] of 282 ng/mL. This molecule had an MRT in data set [14] of 2.7 h. Further, the solubility thermodynamic in data set [15] turned out to be 8 µg/mL (≈ 14.7 µM). In [18], this molecule showed an Imax above 90%.
Turning to `COc1ccc(C(=O)N2CCC(NC(=O)c3ccccc3Cl)c3c2cnn3C)cc1OC` (racemic), the microsomal CLint in [3] and in [16] was 6 µL/min/mg throughout. For the same molecule, the IP in data set [5] is recorded as 250 nM. Besides, the bioavailability in data set [11] came to 28%.
In the case of `COc1cc(C(=O)N2CCC(NC(=O)c3ccccc3OC(F)(F)F)c3c2cnn3C(C)C)cnc1OC` (racemic), the IP in [5] was 23 nM. For the same molecule, in data set [11], the bioavailability was found to be 25%. Moreover, the microsomal CLint in data set [16] stood at 15 µL/min/mg.
On to `COc1cc(C(=O)N2CC[C@@H](NC(=O)c3ccccc3OC(F)(F)F)c3c2cnn3C(C)C)cnc1OC`, for which the IP in data set [5] is above 30000 nM.
On the same count and under the same terms, then `COc1ccc(C(=O)N2CCC(NC(=O)c3ccccc3Cl)C(c3ccccc3)C2)cc1OC` (mixture of isomers), with 41 nM.
`COc1ccc(C(=O)N2CCC(NC(=O)c3ccccc3Cl)c3ccc(Cl)cc32)cc1OC` (stereo not given): the microsomal CLint was 216 µL/min/mg in data set [3] and 132 µL/min/mg in [16]. Also, in data set [5], the IP was determined as 500 nM.
As for `COc1ccc(C(=O)N2CC[C@@H](NC(=O)c3ccccc3Cl)[C@@H](c3ccccc3)C2)cc1OC`, the microsomal CLint in [3] amounted to 245 µL/min/mg; in [16] it was 21 µL/min/mg. The IP in data set [5] came out at 14 nM. For the same molecule, the bioavailability in data set [11] is below 1%.
Turning to `COc1ccc(C(=O)N2CC[C@H](NC(=O)c3ccccc3Cl)[C@H](c3ccccc3)C2)cc1OC`, the IP in data set [5] was found to be 3800 nM.
Still for that read-out and setting: then `COc1ccc(C(=O)N2CC[C@@H](NC(=O)c3ccccc3Cl)[C@H](c3ccccc3)C2)cc1OC`, with 570 nM; and `COc1ccc(C(=O)N2CC[C@H](NC(=O)c3ccccc3Cl)[C@@H](c3ccccc3)C2)cc1OC`, with above 30000 nM.
With `COc1ccc(C(=O)N2CCC(Nc3ccc(Cl)cc3)c3ccc(Cl)cc32)cc1OC` (stereo not given), in [5], the IP is given as 12000 nM.

These data come from ChEMBL document CHEMBL4219232, “Discovery of novel serine palmitoyltransferase inhibitors as cancer therapeutic agents” (Bioorg Med Chem, 2018).
